Assay results from ChEMBL document CHEMBL3992483, “Traceless Solid-Phase α-Hydroxytropolone Synthesis” (Medchemcomm, 2016).
“And” between values parts separate entries of the source, which are not always exact repeats. Identical values can stand only once.

Experiments:
[1] = system: Human immunodeficiency virus 1; assay: Stabilization of HIV1 RT-RNase H by sypro-orange dye-based differential scanning fluorimetric analysis
Method in brief: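 Thermal shift of HIV RT RNase H in 20 mM HEPES pH 7.5, 10 mM MgCl2, 100 mM NaCl with Sypro Orange at 1:2000. 1 µL of 1 mM compound in DMSO added to 49 µL of this buffer. Heated 30 to 80 °C in 0.2 °C steps, read at ex 483 / em 568 nm. ΔTm determined, duplicate runs.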

[2] = system: Human immunodeficiency virus 1; assay: Antiviral activity against HIV1 RF infected in human CEM-SS cells assessed as cytoprotective effect by measuring cell viability at 0.78 to 50 uM by XTT assay relative to control; type: functional
Method in brief: (§1)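 HIV-1 strain RF infection of CEM-SS cells. Samples dissolved at 10 mM in DMSO, tested at 2-fold dilutions from 50 µM down to 0.78 µM final, in duplicate. EC50 estimated by regression analysis.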

[3] = system: CEM-SS; assay: (§2) Cytotoxicity against human CEM-SS cells assessed as reduction in cell viability by XTT assay; type: cell-based; conditions: cem-ss
Method in brief: (§3)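 Uninfected CEM-SS cells in the same plate as the HIV-1 RF infection assay. Compounds tested at 2-fold dilutions from 50 µM to 0.78 µM final, in duplicate. CC50 estimated by regression analysis.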

[4] = Inhibition of HIV1 RT-RNase H activity using 18-nucleotide 3'-fluorescein-labeled RNA/5'-dabsyl-labeled DNA hybrid after 10 mins by FRET assay; parameters: species or system Human immunodeficiency virus 1
[5] = system: Human immunodeficiency virus 1; assay: Antiviral activity against HIV1 RF infected in human CEM-SS cells assessed as cytoprotective effect by measuring increase in cell viability by XTT assay; type: functional, cell-based; method in brief: as §1
[6] = as §2; type: cell-based; conditions: CEM-SS cells; method in brief: as §3

SMILES: Cc1cc(O)c(=O)c(O)cc1C(=O)c1ccccc1
- ΔTm [1]: 2.5 °C and 2.9 °C
- Activity [2]: <35%
- CC50 [3]: 2600 to 8800 nM and 7200 to 8800 nM
- IC50 [4]: 320 nM and 220 nM

SMILES: CC(=O)c1cc(O)c(=O)c(O)cc1C
- ΔTm [1]: 2.3 °C and 2.9 °C
- CC50 [3]: 7700 to 24000 nM and 20000 to 21000 nM
- EC50 [5]: 2800 to 5200 nM and 6500 to 7300 nM
- IC50 [4]: 570 nM and 290 nM

SMILES: Cc1cc(O)c(=O)c(O)cc1C(=O)c1ccc(-c2ccccc2)cc1
- ΔTm [1]: 1.7 °C and 1.9 °C
- Activity [2]: <35%
- CC50 [3]: 100 to 830 nM
- CC50 [6]: 140 to 970 nM
- IC50 [4]: 1000 nM and 590 nM

SMILES: Cc1cc(O)c(=O)c(O)cc1-c1ccc(C(F)(F)F)cc1
- ΔTm [1]: 0.2 °C and 0.9 °C
- Activity [2]: <35%
- CC50 [3]: 2200 to 6700 nM
- CC50 [6]: 2300 to 7100 nM
- IC50 [4]: 800 nM and 1100 nM

SMILES: Cc1cc(O)c(=O)c(O)cc1-c1cccc2ccccc12
- ΔTm [1]: 1 °C and 1.5 °C
- Activity [2]: <35%
- CC50 [3]: 3300 to 6700 nM
- CC50 [6]: 2100 to 5400 nM
- IC50 [4]: 560 nM and 260 nM

SMILES: COC(=O)c1cc(O)c(=O)c(O)cc1C
- ΔTm [1]: 2.9 °C and 2.7 °C
- CC50 [3]: 5400 to 11000 nM and 15000 nM
- EC50 [5]: 2200 to 4200 nM and 7200 to 7700 nM
- IC50 [4]: 440 nM and 160 nM

SMILES: Cc1cc(O)c(=O)c(O)cc1-c1ccccc1
- ΔTm [1]: 2.2 °C and 1.5 °C
- Activity [2]: <35%
- CC50 [3]: 5600 to 7000 nM and 2500 to 3700 nM
- IC50 [4]: 250 nM and 390 nM

SMILES: CCOC(=O)c1cc(O)c(=O)c(O)cc1C
- ΔTm [1]: 2.9 °C and 2.4 °C
- Activity [2]: <50%
- CC50 [3]: 8500 to 9700 nM and 22000 nM
- EC50 ([5]; Human immunodeficiency virus 1, RF, CEM-SS): 4800 to 5100 nM
- IC50 [4]: 540 nM and 250 nM

SMILES: Cc1cc(O)c(=O)c(O)cc1C(=O)C1CCCCC1
- ΔTm [1]: 2 °C and 2.4 °C
- Activity [2]: <35%
- CC50 [3]: 2700 to 7000 nM
- CC50 [6]: 2300 to 3100 nM
- IC50 [4]: 520 nM and 210 nM
